Source: ChEMBL document CHEMBL4270573, “Novel nicotinoyl pyrazoline derivates bearing N-methyl indole moiety as antitumor agents: Design, synthesis and evaluation” (Eur J Med Chem, 2018)
The source made the active and inactive calls. The rule behind the calls is not given here.

Experiments:
[1] = tested on: MCF7; experiment: Growth inhibition of human MCF7 cells after 48 hrs by MTT assay; assay type: functional; conditions: MCF7, 48 h
Method in brief: (§1)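 Proliferation read-out; GI50 taken as the concentration giving 50% reduction of cancer cell proliferation.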

[2] = tested on: A549; experiment: Growth inhibition of human A549 cells after 48 hrs by MTT assay; assay type: functional; conditions: A549, 48 h; method in brief: as §1
[3] = tested on: HepG2; experiment: Growth inhibition of human HepG2 cells after 48 hrs by MTT assay; assay type: functional; conditions: HepG2, 48 h; method in brief: as §1
[4] = tested on: HeLa; experiment: Growth inhibition of human HeLa cells after 48 hrs by MTT assay; assay type: functional; method in brief: as §1
[5] = Cytotoxicity against HEK293T cells assessed as reduction in cell viability after 48 hrs by MTT assay; assay type: cell-based, HEK-293T; conditions: human
[6] = Inhibition of porcine brain tubulin polymerization measured over 30 mins; design: species or system Sus scrofa
[7] = molecular target: T1, Tubulin (Homo sapiens) (UniProt P68371+Q9H4B7+P0DPH7+P68366+Q13509+Q71U36+P04350+Q3ZCM7+P07437+P68363+Q9BQE3+Q6PEY2+Q13885+Q9BVA1+Q9BUF5); experiment: Inhibition of tubulin polymerization in human HepG2 cells assessed as abnormal microtubule network formation at 0.04 uM after 12 hrs by DAPI staining based immunofluorescence confocal laser scanning microscopic analysis; assay type: cell-based
[8] = molecular target: T1, Tubulin (Homo sapiens); experiment: Inhibition of tubulin polymerization in human HeLa cells assessed as abnormal microtubule network formation at 0.04 uM after 12 hrs by DAPI staining based immunofluorescence confocal laser scanning microscopic analysis; assay type: cell-based
[9] = tested on: HeLa; experiment: Antitumor activity against human HeLa cells xenografted in nude mouse assessed as tumor volume at 10 mg/kg, ip after 14 days (reference value: 2292.17 mm3); assay type: functional
[10] = tested on: HeLa; experiment: Antitumor activity against human HeLa cells xenografted in nude mouse assessed as tumor weight at 10 mg/kg, ip after 14 days (reference value: 1.54 g); assay type: functional
[11] = organism: Bos taurus; experiment: Inhibition of colchicine binding to calf brain tubulin preincubated for 1 hr followed by colchicine addition measured after 1 hr by UPLC-MS/MS analysis
[12] = tested on: HeLa; experiment: Antitumor activity against human HeLa cells xenografted in nude mouse assessed as necrosis of tumor cells at 10 mg/kg, ip after 14 days by hematoxylin and eosin staining based microscopic analysis; assay type: functional, organism-based
Method in brief: (§2)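 Excised tumours and heart, liver, kidney and spleen were H&E-stained and examined microscopically. Tumour scoring covered cell arrangement and necrosis. Organ scoring covered inflammatory infiltration, edema, necrosis and cell morphology.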

[13] = tested on: HeLa; experiment: Antitumor activity against human HeLa cells xenografted in nude mouse assessed as loose and irregular arrangement of tumor cells at 10 mg/kg, ip after 14 days by hematoxylin and eosin staining based microscopic analysis; assay type: functional, organism-based; method in brief: as §2

Cn1cc(C2CC(c3ccc(Br)cc3)=NN2C(=O)c2cccnc2)c2cc(Br)ccc21 (configuration not stated)
GI50 [1]: 11.8 µM | GI50 [2]: > 10 µM | GI50 [3]: 6.91 µM | GI50 [4]: > 10 µM | CC50 at 48 h [5]: > 300 µM | IC50 [6]: 18.4 µM

Cn1cc(C2CC(c3ccccc3)=NN2C(=O)c2cccnc2Cl)c2ccccc21 (configuration not stated)
GI50 [1]: > 10 µM | GI50 [2]: > 10 µM | GI50 [3]: > 10 µM | GI50 [4]: > 10 µM | CC50 at 48 h [5]: > 300 µM | IC50 [6]: > 40 µM

COc1ccc(C(=O)N2N=C(c3ccccc3)CC2c2cn(C)c3ccccc23)cn1 (configuration not stated)
GI50 [1]: 4.31 µM | GI50 [2]: 3.04 µM | GI50 [3]: 3.13 µM | GI50 [4]: 3.98 µM | CC50 at 48 h [5]: > 300 µM | IC50 [6]: 9.7 µM

COc1cc(C2=NN(C(=O)c3ccc(C)nc3)C(c3cn(C)c4ccccc34)C2)cc(OC)c1OC (configuration not stated)
GI50 [1]: 0.18 µM | GI50 [2]: 0.23 µM | GI50 [3]: 0.31 µM | GI50 [4]: 0.21 µM | CC50 at 48 h [5]: > 300 µM | IC50 [6]: 2.3 µM

CC(=O)O[C@H]1C(=O)[C@@]2(C)[C@H]([C@H](OC(=O)c3ccccc3)[C@]3(O)C[C@H](OC(=O)[C@H](O)[C@@H](NC(=O)c4ccccc4)c4ccccc4)C(C)=C1C3(C)C)[C@]1(OC(C)=O)CO[C@@H]1C[C@@H]2O
inhibition [7]: inactive | inhibition [8]: inactive

COc1ccc2c(c1)c(C1CC(c3ccc(F)cc3)=NN1C(=O)c1ccc(OC)nc1)cn2C (configuration not stated)
GI50 [1]: 0.48 µM | GI50 [2]: 0.71 µM | GI50 [3]: 0.22 µM | GI50 [4]: 0.41 µM | CC50 at 48 h [5]: > 300 µM | IC50 [6]: 2.6 µM

Cn1cc(C2CC(c3ccccc3)=NN2C(=O)c2cccnc2)c2cc(Br)ccc21 (configuration not stated)
GI50 [1]: 1.52 µM | GI50 [2]: 1.6 µM | GI50 [3]: 2.52 µM | GI50 [4]: 1.73 µM | CC50 at 48 h [5]: > 300 µM | IC50 [6]: 3.4 µM

COc1ccc(/C=C\c2cc(OC)c(OC)c(OC)c2)cc1O [COMBRETASTATIN A4]
GI50 [1]: 0.14 µM | GI50 [2]: 0.31 µM | GI50 [3]: 0.17 µM | GI50 [4]: 0.092 µM | CC50 at 48 h [5]: > 300 µM | IC50 [6]: 2.1 µM | Activity [9]: 918.61 mm3 | Activity [10]: 0.59 g | inhibition [11]: Active | Activity [12]: Active | Activity [13]: Active

COc1ccc(C2=NN(C(=O)c3ccc(OC)nc3)C(c3cn(C)c4ccc(OC)cc34)C2)cc1 (configuration not stated)
GI50 [1]: 0.56 µM | GI50 [2]: 0.45 µM | GI50 [3]: 0.23 µM | GI50 [4]: 0.18 µM | CC50 at 48 h [5]: > 300 µM | IC50 [6]: 2.3 µM

COc1cc(C2=NN(C(=O)c3cccnc3)C(c3cn(C)c4ccc(Br)cc34)C2)cc(OC)c1OC (configuration not stated)
GI50 [1]: > 10 µM | GI50 [2]: > 10 µM | GI50 [3]: > 10 µM | GI50 [4]: > 10 µM | CC50 at 48 h [5]: 131 µM | IC50 [6]: > 40 µM

Cn1cc(C2CC(c3ccccc3)=NN2C(=O)c2ccncc2)c2ccccc21 (configuration not stated)
GI50 [1]: 1.11 µM | GI50 [2]: 0.99 µM | GI50 [3]: 0.63 µM | GI50 [4]: 0.59 µM | CC50 at 48 h [5]: 97.3 µM | IC50 [6]: > 40 µM

Cn1cc(C2CC(c3ccccc3)=NN2C(=O)c2ccc(Cl)nc2)c2ccccc21 (configuration not stated)
GI50 [1]: 9.25 µM | GI50 [2]: 8.46 µM | GI50 [3]: 7.91 µM | GI50 [4]: 8.31 µM | CC50 at 48 h [5]: > 300 µM | IC50 [6]: 31.7 µM

Cn1cc(C2CC(c3ccc(Cl)cc3)=NN2C(=O)c2cccnc2)c2cc(Br)ccc21 (configuration not stated)
GI50 [1]: 8.1 µM | GI50 [2]: 7.65 µM | GI50 [3]: 5.8 µM | GI50 [4]: 5.2 µM | CC50 at 48 h [5]: > 300 µM | IC50 [6]: 19.4 µM

Cc1ccc(C(=O)N2N=C(c3ccccc3)CC2c2cn(C)c3ccccc23)cn1 (configuration not stated)
GI50 [1]: 4.01 µM | GI50 [2]: 1.19 µM | GI50 [3]: 1.22 µM | GI50 [4]: 2.39 µM | CC50 at 48 h [5]: 154 µM | IC50 [6]: 13.2 µM

COc1ccc2c(c1)c(C1CC(c3ccccc3)=NN1C(=O)c1ccc(OC)nc1)cn2C (configuration not stated)
GI50 [1]: 0.99 µM | GI50 [2]: 1.11 µM | GI50 [3]: 1.33 µM | GI50 [4]: 1.1 µM | CC50 at 48 h [5]: > 300 µM | IC50 [6]: 2.9 µM

Cn1cc(C2CC(c3ccccc3)=NN2C(=O)c2cccnc2)c2ccccc21 (configuration not stated)
GI50 [1]: 7.2 µM | GI50 [2]: > 10 µM | GI50 [3]: 4.63 µM | GI50 [4]: > 10 µM | CC50 at 48 h [5]: > 300 µM | IC50 [6]: 26.7 µM

COc1ccc2c(c1)c(C1CC(c3cc(OC)c(OC)c(OC)c3)=NN1C(=O)c1ccc(OC)nc1)cn2C (configuration not stated)
GI50 [1]: > 10 µM | GI50 [2]: > 10 µM | GI50 [3]: > 10 µM | GI50 [4]: > 10 µM | CC50 at 48 h [5]: > 300 µM | IC50 [6]: > 40 µM

COc1cccc(C2=NN(C(=O)c3ccc(OC)nc3)C(c3cn(C)c4ccc(OC)cc34)C2)c1 (configuration not stated)
GI50 [1]: 0.13 µM | GI50 [2]: 0.47 µM | GI50 [3]: 0.19 µM | GI50 [4]: 0.34 µM | CC50 at 48 h [5]: > 300 µM | IC50 [6]: 1.9 µM

Cn1cc(C2CC(c3ccc(F)cc3)=NN2C(=O)c2cccnc2)c2cc(Br)ccc21 (configuration not stated)
GI50 [1]: 0.48 µM | GI50 [2]: 1.38 µM | GI50 [3]: 0.48 µM | GI50 [4]: 0.63 µM | CC50 at 48 h [5]: > 300 µM | IC50 [6]: 5.2 µM

COc1ccc(C2=NN(C(=O)c3ccncc3)C(c3cn(C)c4ccc(Br)cc34)C2)cc1OC (configuration not stated)
GI50 [1]: > 10 µM | GI50 [2]: 4.25 µM | GI50 [3]: > 10 µM | GI50 [4]: > 10 µM | CC50 at 48 h [5]: > 300 µM | IC50 [6]: 17.8 µM

COc1ccc2c(c1)c(C1CC(c3ccccc3)=NN1C(=O)c1cccnc1)cn2C (configuration not stated)
GI50 [1]: 1.16 µM | GI50 [2]: > 10 µM | GI50 [3]: 5.11 µM | GI50 [4]: 3.59 µM | CC50 at 48 h [5]: > 300 µM | IC50 [6]: 4.3 µM

COc1cccc(C2=NN(C(=O)c3cccnc3)C(c3cn(C)c4ccc(OC)cc34)C2)c1 (configuration not stated)
GI50 [1]: 0.81 µM | GI50 [2]: 1.02 µM | GI50 [3]: 0.91 µM | GI50 [4]: 1.27 µM | CC50 at 48 h [5]: 125 µM | IC50 [6]: 2.1 µM

COc1ccc(C2=NN(C(=O)c3cccnc3)C(c3cn(C)c4ccc(Br)cc34)C2)cc1OC (configuration not stated)
GI50 [1]: 1.17 µM | GI50 [2]: 2.38 µM | GI50 [3]: 2.45 µM | GI50 [4]: 2.09 µM | CC50 at 48 h [5]: > 300 µM | IC50 [6]: 5.6 µM

COc1ccc2c(c1)c(C1CC(c3ccc(Br)cc3)=NN1C(=O)c1ccc(OC)nc1)cn2C (configuration not stated)
GI50 [1]: 6.96 µM | GI50 [2]: > 10 µM | GI50 [3]: > 10 µM | GI50 [4]: > 10 µM | CC50 at 48 h [5]: > 300 µM | IC50 [6]: 19.3 µM

COc1ccc(C2=NN(C(=O)c3cccnc3)C(c3cn(C)c4ccc(Br)cc34)C2)cc1 (configuration not stated)
GI50 [1]: 1.56 µM | GI50 [2]: 1.19 µM | GI50 [3]: 0.54 µM | GI50 [4]: 0.89 µM | CC50 at 48 h [5]: > 300 µM | IC50 [6]: 4.5 µM

COc1ccc2c(c1)c(C1CC(c3ccc(Cl)cc3)=NN1C(=O)c1ccc(OC)nc1)cn2C (configuration not stated)
GI50 [1]: 3.71 µM | GI50 [2]: 3.39 µM | GI50 [3]: 2.08 µM | GI50 [4]: 2.26 µM | CC50 at 48 h [5]: > 300 µM | IC50 [6]: 15.6 µM
